Converted amounts (≈) assume the structure as drawn. A value given as a limit tells only on which side of the number the result lay.

Data on 46 compounds can be found in ChEMBL document CHEMBL5338794, “Optimization of Orally Bioavailable Antileishmanial 2,4,5-Trisubstituted Benzamides” (J Med Chem, 2023).

In series [1] the test system is Leishmania mexicana. The series can be described thus: Antileishmanial activity against renilla luciferase-expressing Leishmania mexicana promastigotes infected in mouse J774.A1 cells assessed as inhibition of intracellular amastigotes growth incubated for 96 hrs by Renilla luciferase assay. Particulars: J774.A1, 96 h. Type of series: functional, organism-based.
The subject of series [2] is BJ. The series can be described thus: Cytotoxicity against human BJ cells assessed as reduction in cell viability incubated for 72 hrs by Cell TiterGlo assay. It counts as functional, cell-based.
A short description of series [3]: Kinetic aqueous solubility of the compound in PBS at pH 7.4 incubated for 18 hrs by LC-MS analysis. Type of series: physicochemical. The conditions noted are these: read-out: Kinetic_solubility.
Series [4] in a line: Metabolic stability in CD-1 mouse liver microsomes assessed as half life at 1 uM and measured upto 60 mins in presence of NADPH regenerating system by LC-MS/MS analysis. Type of series: ADME, Microsome. The conditions noted are these: 1 h. An outline of the steps:
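Half-life and intrinsic clearance determined by incubation with mouse liver microsomes.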

For `O=C(Nc1ccc(Cl)c(Cl)c1)c1cc([N+](=O)[O-])c(F)cc1Cl`, the EC50 in series [1] was 900 nM; in series [2], 4.2 µM.

Regarding `O=C(Nc1cncc(-c2nc3ccccc3o2)c1)c1cc([N+](=O)[O-])c(N2CCNCC2)cc1Cl`, the solubility kinetic at 18 h in series [3] is 12.4 µM (≈ 5.94 µg/mL). Also, the EC50 amounted to 800 nM in series [1] and 3.1 µM in series [2]. Further, in series [4], the t1/2 was found to be 130 min.

As to `Cc1cc(Cl)c(Cl)cc1NC(=O)c1cc([N+](=O)[O-])c(F)cc1F`, the EC50 in series [1] came to 300 nM; in series [2] it was 1.3 µM.

Turning to `Cc1cc(Cl)c(Cl)cc1NC(=O)c1ccc(N2CCNCC2)c(C#N)c1`, the solubility kinetic at 18 h in series [3] amounted to 3.6 µM (≈ 1.4 µg/mL). Moreover, the EC50 in series [1] amounted to 900 nM; in series [2], 13.5 µM. The t1/2 in series [4] was determined as 48 min.

In the case of `O=C(Nc1cncc(-c2nc3ccccc3s2)c1)c1cc([N+](=O)[O-])c(N2CCNCC2)cc1Cl`, the solubility kinetic at 18 h in series [3] came to 6.3 µM (≈ 3.12 µg/mL). For the same compound, the EC50 in series [1] stood at 600 nM; in series [2], 15.3 µM. In series [4], the t1/2 is 130 min.

As to `Cc1cc(Cl)c(Cl)cc1NC(=O)c1ccc(N2CCNCC2)c([N+](=O)[O-])c1`, the solubility kinetic at 18 h in series [3] is 31 µM (≈ 12.7 µg/mL). In addition, the EC50 was determined as 800 nM in series [1] and 24.9 µM in series [2]. Besides, the t1/2 in series [4] amounted to 67 min.

Regarding `Cc1ccc(-c2nc3ccccc3o2)cc1NC(=O)c1cc([N+](=O)[O-])c(N2CCN(C)CC2)cc1Cl`, the EC50 in series [1] was determined as 800 nM; in series [2], 4.6 µM.

Take `Cc1ccc(-c2nc3ccccc3s2)cc1NC(=O)c1cc([N+](=O)[O-])c(NCCN(C)C)cc1Cl`: the EC50 in series [1] turned out to be 800 nM; in series [2], 17.2 µM.

As to `Cc1ccc(-c2nc3ccccc3s2)cc1NC(=O)c1cc([N+](=O)[O-])c(N(C)CCN(C)C)cc1Cl`, the EC50 in series [1] was 400 nM; in series [2], 6.1 µM.

Take `Cc1ccc(-c2nc3ccccc3s2)cc1NC(=O)c1cc([N+](=O)[O-])c(NCCN)cc1Cl`: the EC50 worked out at 300 nM in series [1] and 6.3 µM in series [2].

As for `Cc1cc(Cl)c(Cl)cc1NC(=O)c1ccc(N2CCNCC2)nc1`, the solubility kinetic at 18 h in series [3] was determined as 188 µM (≈ 68.7 µg/mL). The EC50 in series [1] amounted to 900 nM; in series [2], 24 µM. The t1/2 in series [4] stood at 30 min.

Regarding `O=C(Nc1cccc(-c2ncco2)c1)c1cc([N+](=O)[O-])c(F)cc1F`, the solubility kinetic at 18 h in series [3] was found to be 9.4 µM (≈ 3.25 µg/mL). Moreover, the values for the EC50 in series [1] and in series [2] were 700 nM and 1.5 µM, respectively. For the same compound, in series [4], the t1/2 came to 0.6 min.

In the case of `O=C(Nc1cnc(Cl)c(Cl)c1)c1cc([N+](=O)[O-])c(F)cc1F`, the results for the EC50 in series [1] and in series [2] were 200 nM and 1.6 µM, respectively.

Take `Cc1ccc(-c2nc3ccccc3s2)cc1NC(=O)c1cc([N+](=O)[O-])c(NCCNC(=O)OC(C)(C)C)cc1Cl`: the EC50 in series [1] is 700 nM; in series [2], above 25 µM.

Consider `Cc1cc(Cl)c(Cl)cc1NC(=O)c1cc([N+](=O)[O-])c(N2CCNCC2)cc1Cl`, for which the solubility kinetic at 18 h in series [3] stood at 5.3 µM (≈ 2.35 µg/mL). The EC50 was found to be 100 nM in series [1] and 14.2 µM in series [2]. Moreover, the t1/2 in series [4] is recorded as 56 min.

In the case of `Cc1ccc(-c2nc3ccccc3s2)cc1NC(=O)c1ccc(N2CCNCC2)c([N+](=O)[O-])c1`, the EC50 worked out at 300 nM in series [1] and 8.6 µM in series [2].

With `O=C(Nc1cccc(Cl)c1)c1cc([N+](=O)[O-])c(F)cc1F`, the EC50 came out at 600 nM in series [1] and 1.8 µM in series [2].

As to `O=C(Nc1cncc(-c2nc3ccccc3o2)c1)c1cc([N+](=O)[O-])c(F)cc1Cl`, the 50% effective concentration (EC50) is 1000 nM in series [1] and 2.9 µM in series [2].

As for `O=C(Nc1cncc(-c2nc3ccccc3s2)c1)c1cc([N+](=O)[O-])c(F)cc1Cl`, the values for the EC50 in series [1] and in series [2] were 900 nM and 4.9 µM, respectively.

Turning to `O=C(Nc1cncc(-c2nc3ccccc3o2)c1)c1ccc(N2CCNCC2)c([N+](=O)[O-])c1`, in series [3], the solubility kinetic at 18 h was determined as 15 µM (≈ 6.67 µg/mL). In addition, the EC50 stood at 500 nM in series [1] and 20 µM in series [2]. The t1/2 in series [4] came out at 138 min.

Take `Cc1ccc(-c2nc3ccccc3s2)cc1NC(=O)c1cc([N+](=O)[O-])c(N2CCNCC2)cc1Cl`: the values for the EC50 in series [1] and in series [2] were 700 nM and above 14.5 µM, respectively.

For `CN1CCN(c2cc(Cl)c(C(=O)Nc3cccc(-c4nccs4)c3)cc2[N+](=O)[O-])CC1`, the EC50 in series [1] was determined as 2100 nM.

With `Cc1cc(Cl)c(Cl)cc1NC(=O)c1ccc(F)c([N+](=O)[O-])c1`, the EC50 in series [1] turned out to be 2400 nM.

For the compound `O=C(Nc1cncc(-c2nc3ccccc3o2)c1)c1cc([N+](=O)[O-])c(F)cc1F`, the EC50 is 500 nM in series [1] and above 30 µM in series [2].

Turning to `O=C(Nc1ccc(Cl)c(Cl)c1)c1cc([N+](=O)[O-])c(F)cc1F`, the EC50 in series [1] was 200 nM; in series [2], 2.4 µM.

Take `Cc1ccc(-c2nc3ccccc3s2)cc1NC(=O)c1cc([N+](=O)[O-])ccc1C(F)(F)F`: in series [1], the EC50 came out at 56000 nM.

As for `O=C(Nc1cnc(Cl)c(Cl)c1)c1ccc(N2CCNCC2)c([N+](=O)[O-])c1`, the EC50 in series [1] was 1200 nM.

Take `O=C(Nc1cccc(-c2nc3ccccc3o2)c1)c1cc([N+](=O)[O-])c(F)cc1Cl`: the EC50 in series [1] is 900 nM; in series [2] it was above 30 µM.

As to `Cc1ccc(-c2nc3ccccc3s2)cc1NC(=O)c1cc([N+](=O)[O-])c(N2CCN(C)CC2)cc1Cl`, the solubility kinetic at 18 h in series [3] is below 0.3 µM. Besides, the EC50 in series [1] was 800 nM; in series [2], above 25 µM. Further, the t1/2 in series [4] came to 13 min.

For `Cc1ccc(-c2nc3ccccc3s2)cc1NC(=O)c1cc([N+](=O)[O-])c(N2CC3(CNC3)C2)cc1Cl`, the results for the EC50 in series [1] and in series [2] were 700 nM and 11.3 µM, respectively.

Turning to `Cc1ccc(-c2nc3ccccc3s2)cc1NC(=O)c1cc([N+](=O)[O-])c(F)cc1F`, in series [3], the solubility kinetic at 18 h is 22 µM (≈ 9.36 µg/mL). Besides, the EC50 in series [1] is 600 nM; in series [2] it was above 25 µM. For the same compound, the t1/2 in series [4] is given as 27 min.

Consider `O=C(Nc1ccc(-c2ccccc2)cc1)c1cc([N+](=O)[O-])c(F)cc1Cl`, for which the EC50 in series [1] was 1300 nM.

Take `Cc1ccc(-c2nc3ccccc3s2)cc1NC(=O)c1cc([N+](=O)[O-])c(N2CC3(COC3)C2)cc1Cl`: the EC50 in series [1] is 29000 nM.

Consider `O=C(Nc1cccc(-c2nccs2)c1)c1cc([N+](=O)[O-])c(F)cc1F`, for which the EC50 was found to be 400 nM in series [1] and 1.5 µM in series [2].

As to `COc1ccncc1C(=O)Nc1cc(-c2nc3ccccc3s2)ccc1C`, the EC50 in series [1] came to 31000 nM.

As to `O=C(Nc1ccc(Cl)c(Cl)c1)c1ccc(N2CCNCC2)nc1`, in series [1], the EC50 was 1400 nM.

For the compound `Cc1ccc(-c2nc3ccccc3s2)cc1NC(=O)c1cc([N+](=O)[O-])c(Cl)cc1Cl`, the EC50 in series [1] is 4300 nM.

Regarding `CN1CCN(c2cc(Cl)c(C(=O)Nc3cncc(-c4nc5ccccc5s4)c3)cc2[N+](=O)[O-])CC1`, the figures for the EC50 in series [1] and in series [2] were 900 nM and above 30 µM, respectively.

`Cc1ccc(-c2nc3ccccc3o2)cc1NC(=O)c1cc([N+](=O)[O-])c(N2CCNCC2)cc1Cl`: the solubility kinetic at 18 h in series [3] was 12.8 µM (≈ 6.3 µg/mL). Also, the results for the EC50 in series [1] and in series [2] were 200 nM and 19.1 µM, respectively. The t1/2 in series [4] came out at 120 min.

On to `O=C(Nc1cccc(-c2nc3ccccc3o2)c1)c1cc([N+](=O)[O-])c(F)cc1F`, for which the EC50 in series [1] turned out to be 800 nM; in series [2], 4.5 µM.

On to `Cc1ccc(-c2nc3ccccc3s2)cc1NC(=O)c1cc([N+](=O)[O-])c(N2CC3(CN(C(=O)OC(C)(C)C)C3)C2)cc1Cl`, for which the EC50 in series [1] worked out at 63000 nM.

For the compound `Cc1ccc(-c2nc3ccccc3s2)cc1NC(=O)c1cc([N+](=O)[O-])c(NC2CCN(C)CC2)cc1Cl`, the EC50 in series [1] was found to be 800 nM; in series [2], 9.2 µM.

On to `O=C(Nc1cccc(-c2ncco2)c1)c1cc([N+](=O)[O-])c(F)cc1Cl`, for which, in series [1], the EC50 turned out to be 900 nM.

As for `Cc1ccc(-c2nc3ccccc3o2)cc1NC(=O)c1cc([N+](=O)[O-])c(F)cc1Cl`, the EC50 stood at 400 nM in series [1] and 16 µM in series [2].

With `Cc1cc(Cl)c(Cl)cc1NC(=O)c1cc([N+](=O)[O-])c(F)cc1Cl`, the EC50 in series [1] worked out at 800 nM; in series [2] it was 4.2 µM.

Take `O=C(Nc1cccc(-c2cccnc2)c1)c1cc([N+](=O)[O-])c(F)cc1Cl`: in series [1], the EC50 was 2000 nM.
